Experimental data reported in ChEMBL document CHEMBL1153425, “Inhibitory effects of sesquiterpene lactones isolated from Eupatorium chinense L. on IgE-mediated degranulation in rat basophilic leukemia RBL-2H3 cells and passive cutaneous anaphylaxis reaction in mice” (Bioorg Med Chem, 2009).
Active and inactive are the calls of the source. No cut-off for these calls is given here.

What was measured:
RBL-2H3 [1] = experiment: Inhibition of DNP/BSA-stimulated ERK1/2 phosphorylation in IgE-sensitized rat RBL2H3 cells after 10 mins by Western blot; type: functional, cell-based
Procedure, shortened: (§1)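 Compound-treated, IgE-sensitized RBL-2H3 cells are stimulated with DNP-BSA for 10 min and lysed in RIPA buffer with protease and phosphatase inhibitors. Lysate (20 µg protein) is run on SDS-PAGE and blotted to PVDF. Membranes are blocked with 5% milk/TPBS and probed with primary antibodies, then […] secondaries. Detection is by ECL chemiluminescence.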

RBL-2H3 [2] = experiment: Inhibition of DNP/BSA-stimulated intracellular ROS release in IgE-sensitized rat RBL2H3 cells at 10 uM after 30 mins using CM-H2DCF-DA probe by fluorimetry; type: functional, cell-based
Procedure, shortened: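 IgE-sensitized RBL-2H3 cells (5×10^4/well) are loaded with 10 µM CM-H2DCF-DA for 30 min at 37 °C and washed with PBS. They are then exposed 30 min to 10 µM compound and stimulated with DNP-BSA (10 µg/ml). DCF fluorescence is read at ex 490/em 530 nm.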

RBL-2H3 [3] = experiment: Inhibition of DNP/BSA-stimulated JNK1/2 phosphorylation in IgE-sensitized rat RBL2H3 cells after 10 mins by Western blot; type: functional, cell-based; procedure, shortened: as §1
RBL-2H3 [4] = experiment: Inhibition of DNP/BSA-stimulated intracellular calcium release in IgE-sensitized rat RBL2H3 cells at 10 uM after 30 mins by fluorimetry; type: functional, cell-based
Procedure, shortened: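 IgE-sensitized (0.45 µg/ml anti-DNP IgE, 24 h) RBL-2H3 cells at 5×10^4/well are loaded with Fluo-3 AM for 1 h. They are then incubated 30 min in loading buffer containing 10 µM compound. Ca2+ change after DNP-BSA (10 µg/ml) is read by fluorescence plate reader, ex 490/em 530 nm. Values are mean ± SEM, n=32.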

[5] = tested on: Radical scavenging activity; experiment: Antioxidant activity assessed as DPPH-radical scavenging activity at 10 uM; type: functional
RBL-2H3 [6] = experiment: Inhibition of A-23187-stimulated beta-hexosamonidase release in IgE-sensitized rat RBL2H3 cells at 5 to 10 uM after 30 mins; type: functional, cell-based
RBL-2H3 [7] = experiment: Inhibition of DNP/BSA-stimulated ratio of phospho-Akt to total-Akt level in IgE-sensitized rat RBL2H3 cells after 10 mins by Western blot; type: functional, cell-based; procedure, shortened: as §1
RBL-2H3 [8] = experiment: Inhibition of DNP/BSA-stimulated p38MAPK phosphorylation in IgE-sensitized rat RBL2H3 cells after 10 mins by Western blot; type: functional, cell-based; procedure, shortened: as §1
RBL-2H3 [9] = experiment: Inhibition of DNP/BSA-stimulated histamine release in IgE-sensitized rat RBL2H3 cells at 5 to 10 uM after 30 mins by fluorimetry; type: functional, cell-based
Procedure, shortened: (§2)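 RBL-2H3 cells are plated at 5×10^5 cells/ml, cultured 1 h, then sensitized 24 h with mouse anti-DNP IgE (0.45 µg/ml). After washes, cells sit in Siraganian buffer (pH 7.2; 5.6 mM glucose, 1 mM CaCl2, 0.1% BSA) at 37 °C for 10 min. They are pretreated with 5 or 10 µM compound at 37 °C for 30 min, then challenged with DNP-BSA (10 µg/ml) for 10 min. The reaction is stopped on ice and supernatant taken. Read-outs: β-hexosaminidase by 1 mM p-nitrophenyl-N-acetyl-β-D-glucosaminide in citrate pH 4.5, 37 °C 1 h, A405; histamine by n-butanol/chloroform extraction and o-phthalaldehyde fluorescence (ex 360/em 450), expressed as % inhibition relative to positive and negative controls. Values are mean ± SEM, n=10.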

RBL-2H3 [10] = experiment: Inhibition of DNP/BSA-stimulated beta-hexosamonidase release in IgE-sensitized rat RBL2H3 cells at 5 to 10 uM after 30 mins by colorimetry; type: functional, cell-based; procedure, shortened: as §2

Compound | Activity (RBL-2H3 [1]) | Activity (RBL-2H3 [2]) | Activity (RBL-2H3 [3]) | Activity (RBL-2H3 [4]) | Activity [5] | Activity (RBL-2H3 [6]) | Activity (RBL-2H3 [7]) | Activity (RBL-2H3 [8]) | Activity (RBL-2H3 [9]) | Activity (RBL-2H3 [10])
C=C1C(=O)O[C@@H]2/C=C(\C)C[C@H](O)/C=C(\C)C[C@@H](OC(=O)/C(=C\C)CO)[C@@H]12 | inactive | inactive | inactive | Active | inactive | Active | Active | Active | Active | Active
C=C1C(=O)O[C@H]2/C=C(/C)[C@H](OC(C)=O)C[C@@H]3O[C@]3(C)C[C@@H](OC(=O)/C(=C/C)CO)[C@@H]12 | inactive | inactive | inactive |  | inactive |  | Active | Active |  | 
C=C1C(=O)O[C@H]2/C=C(/C)[C@@H](OC(C)=O)C/C=C(\CO)C[C@@H](OC(=O)C(C)CC)[C@@H]12 (stereo not given in full) | inactive | inactive | inactive |  | inactive |  | Active | Active |  | 
C=C1C(=O)O[C@@H]2/C=C(/C)[C@@H](OC(C)=O)C[C@H]3O[C@]3(C)C[C@@H](OC(=O)/C(=C/C)CO)[C@@H]12 | inactive | inactive | inactive |  | inactive |  | Active | Active |  | 
C=C1C(=O)O[C@@H]2/C=C(\C)[C@@H](O)C/C=C(\C)C[C@@H](OC(=O)/C(=C\C)CO)[C@@H]12 | inactive | inactive | inactive |  | inactive |  | Active | Active |  | 
C=C1C(=O)O[C@@H]2/C=C(\C)[C@@H](O)C/C=C(/C=O)C[C@@H](OC(=O)C(C)CC)[C@@H]12 (stereo not given in full) | inactive | inactive | inactive | Active | inactive | Active | Active | Active | Active | Active
C=C1C(=O)O[C@H]2/C=C(/C)[C@@H](OC(C)=O)C/C=C(\C)C[C@@H](OC(=O)/C(=C/C)CO)[C@@H]12 | inactive | inactive | inactive |  | inactive |  | Active | Active |  | 
